This is a sample that favours compounds with a hit; in the whole collection about 4.3% have one here.
SMARCA2 act = SMARCA2 (BRM) function activators, primary screen, cell-based, luminescence, high throughput. MG213 cells, MMTV-luciferase reporter, dexamethasone, overnight. activation, % at 9.1 µM. hit rate 1% among 370,000. AID 652017, 2013; in the data active = activation above about 7.8%;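 note: 0% = vehicle wells and 100% = reference activator wells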
SR-BI HDL uptake = inhibitors of SR-BI mediated HDL lipid uptake, primary screen, ldlA[mSR-BI] cells, fluorescence, single point; AID 488896, 2010; inhibition, % at 12.5 µM; hit rate 0.96% among 320,000; ldlA[mSR-BI] CHO cells, DiI-HDL uptake fluorescence, 3 h;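 active = mean replicate inhibition of at least 70% and a set share of replicates each scoring 70 or more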;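 note: 0% = median of neutral control wells and 100% = median of positive control wells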
Target sequence (Q61009 whole entry, looked up): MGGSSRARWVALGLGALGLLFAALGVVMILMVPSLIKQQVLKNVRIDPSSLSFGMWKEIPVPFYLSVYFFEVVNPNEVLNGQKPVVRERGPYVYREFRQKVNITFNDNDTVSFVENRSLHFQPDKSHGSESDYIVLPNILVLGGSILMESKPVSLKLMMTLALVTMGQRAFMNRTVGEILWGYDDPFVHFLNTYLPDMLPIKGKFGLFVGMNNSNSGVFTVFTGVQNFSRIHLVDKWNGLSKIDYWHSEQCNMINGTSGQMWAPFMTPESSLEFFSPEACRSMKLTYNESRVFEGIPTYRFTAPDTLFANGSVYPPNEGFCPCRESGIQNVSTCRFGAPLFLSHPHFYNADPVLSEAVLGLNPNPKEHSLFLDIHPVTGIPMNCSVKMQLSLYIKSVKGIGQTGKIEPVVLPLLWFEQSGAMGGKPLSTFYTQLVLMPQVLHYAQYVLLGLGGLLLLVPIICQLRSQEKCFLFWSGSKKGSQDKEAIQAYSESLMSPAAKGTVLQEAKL
AHR activator = AHR activators, primary screen, cell-based, luminescence, luciferase reporter, human | Aryl hydrocarbon receptor (Homo sapiens), P35869 | AHR-responsive luciferase reporter cells | activation, % at 5 µM | hit rate 2.5% among 320,000 | AID 2796, 2010; in the data active = activation above about 47%;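 note: 0% = vehicle wells and 100% = reference agonist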
Lipid droplet = inhibitors of hepatocyte lipid droplet formation, primary screen, imaging, high-throughput imaging, BODIPY stain; hit rate 0.4% among 240,000; AML12 mouse hepatocytes, oleate lipid droplets; inhibition, % at 6.5 µM; AID 1656, 2009;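 active = lipid droplet intensity inhibited by at least 50%, with more than 500 cells counted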
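Material – AML12 mouse liver cells · Also added – oleate loading, 100 µM · Compound dosing – 6.5 µM single-point dosing · Times – overnight treatment with compound plus oleate · Measured by – fluorescence imaging, 20x objective, two fields per well · Read-out – percent inhibition of filter-corrected integrated lipid droplet intensity per well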
SR-BI DiI-HDL act = activators of SR-BI mediated DiI-HDL uptake, primary screen, ldlA[mSR-BI] CHO cells, DiI fluorescence; hit rate 0.096% among 320,000; activation, % at 12.5 µM; 3 h; 100 = double the neutral-control signal;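 active = mean replicate activation of at least 60% and every replicate at or above 60%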;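 note: 0% = median plate neutral-control signal and 100% = twice that signal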
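material = CHO ldlA[mSR-BI] cells | medium = Ham's F12 with 0.5% BSA, HEPES 25 mM, pH 7.4 | reagent = fluorescent DiI-HDL, 10 µg/mL final | compound dosing = single-point compound dose | incubation = 3 h, 37 °C | measured by = bottom-read fluorescence, 550/595 nm | measure = HDL uptake via cellular fluorescence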
Yeast superoxide = reduction of superoxide in aged yeast, primary screen, HTS; hit rate 0.18% among 330,000; S. cerevisiae aged cells, superoxide DHE fluorescence; hits give low values; superoxide response (% of plate mean), % at 10 µM;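 active = superoxide response under a set limit, about three screen SD below normal, cut at about 65% in these data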;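 note: yeast aged for seven days with compound at 30 °C before DHE staining; 100% = average MFI of all compound-treated wells on the plate with controls excluded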
SMARCA2 act conf = SMARCA2 (BRM) function activators, confirmation, cell-based, luminescence, triplicate; shares compounds with SMARCA2 act; MG213 cells, MMTV-luciferase with dexamethasone, overnight; MG213 cells expressing E1A, Rb sequestered; DMSO wells 0%, reference activator 100%; activation, % at 9.1 µM; hit rate 30% among 3,500; AID 652260, 2013;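 active = activation above its plate's cutoff, the mean activation of tested wells plus 3 SD, cut at about 7.9% in these data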
VP16 Luc act = GAL4-VP16 luciferase reporter activation, counter-screen for SMARCA2 (BRM) activator project, cell-based, pG5luc, luminescence, high throughput. shares compounds with SMARCA2 act. HEK293 GAL4-VP16 pG5luc reporter; scaled: DMSO wells 0%, SAHA wells 100%. activation, % at 9.1 µM. hit rate 41% among 3,500. AID 686939, 2013;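 active = activation above the solvent-only control well mean plus 3 SD, averaged across control plates, cut at about 5.2% in these data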
Numbers without * were called inactive; x = no result shown.

SMILES | SMARCA2 act | SR-BI HDL uptake | AHR activator | Lipid droplet | SR-BI DiI-HDL act | Yeast superoxide | SMARCA2 act conf | VP16 Luc act
O=C(Nc1nc2ncccn2c1-c1ccc(F)c(F)c1)C1CC1 | -2.6 | x | x | x | x | x | x | x
O=C(NC1CCCCN(Cc2cccc(Cl)c2)C1=O)c1cccc([N+](=O)[O-])c1 (stereo unspecified) | -2.6 | x | x | x | x | x | x | x
CCCCc1c(-c2ccccc2OC)ncn1Cc1cccc(F)c1F | -0.6 | x | x | x | x | x | x | x
Cc1cc(=O)[nH]c(SCC(=O)c2ccc(O)c(O)c2)n1 | 4.3 | -22.0 | -0.5 | x | 22.0 | 85.9 | x | x
Cc1cc(C(=O)COC(=O)c2ccc(Br)o2)c(C)n1C | 9.7* | -14.3 | 0.2 | 17.4 | 14.3 | 87.4 | 15.3* | 6.5*
Fc1ccc(Oc2nc(-c3ccccn3)nc3ccccc23)cc1 | 9.0* | x | -0.2 | 1.8 | x | 91.1 | -4.6 | 2.7
COc1ccc(CCN2CC(C(=O)N(C)Cc3ccccc3OC)CCC2=O)cc1 (stereo unspecified) | 8.6* | -4.8 | 3.4 | 6.5 | 4.8 | 101.3 | -5.2 | -0.7
CC(C)N1CCc2c(sc(NC(=O)c3ccc4ccccc4c3)c2C(N)=O)C1 | 4.6 | 21.3 | 6.3 | -6.0 | -21.3 | 102.0 | x | x
CCOC(=O)c1ccc(NC(=O)CSc2nc3c(c(=O)n2C)SC(C)C3)cc1 (stereo unspecified) | -1.8 | 22.3 | 4.0 | x | -22.3 | 97.6 | x | x
Cc1cc(C)cc(NC(=O)c2sc3nc(C)cc(C)c3c2N)c1 | 4.1 | 67.3 | -11.3 | 5.3 | -67.3 | 101.8 | x | x
O=C(/C=C/c1ccco1)N1CCN(c2ncccn2)CC1 | 8.8* | -7.1 | 22.3 | -5.0 | 7.1 | 111.8 | 5.8 | 6.5*
CN(C)c1ccc(-c2nc3ncc(Cl)cc3[nH]2)cc1 | -4.4 | x | x | x | x | x | x | x
CCOC(=O)CC[C@@]1(C(=O)OCC)C[C@@H](CC(=O)NCC23CC4CC(CC(C4)C2)C3)C(=O)N2CCCC=C21 | -1.2 | x | x | x | x | x | x | x
COc1cccc(C(=O)Nc2ccc3c(c2)C(=O)c2ccccc2C3=O)c1 | 12.1* | 43.9 | -1.5 | -7.0 | -43.9 | 109.9 | 3.2 | 12.0*
COc1ccccc1NC(=O)c1cccnc1 | 8.7* | x | 67.8* | 18.7 | x | 84.7 | -0.9 | -1.1
Brc1ccc(Cn2c(-c3cncs3)nc3ccccc32)cc1 | 8.8* | -3.6 | 6.4 | -28.6 | 3.6 | 94.0 | 6.8 | 1.8
Cc1ccc(OCC(=O)c2cc(C)n(-c3cc(C)on3)c2C)c([N+](=O)[O-])n1 | -0.4 | 24.0 | x | x | -24.0 | x | x | x
[O-][n+]1c(/C=C/c2ccccc2)ccc2ccccc21 | 5.1 | 6.0 | x | -6.0 | -6.0 | 96.7 | x | x
COc1ccc2[nH]c(C)c(CCN3C(=O)C4CC=CCC4C3=O)c2c1 (stereo unspecified) | 9.1* | 19.7 | 13.0 | x | -19.7 | 106.5 | -3.5 | -1.6
CN(C)/N=C/C=C1\CCC/C(=C/c2cccs2)C1=O | 8.3* | x | 0.4 | -21.3 | x | 104.6 | 7.7 | 5.3*
CCC(C)(C)NC(=O)CN(Cc1cccs1)C(=O)C(=O)Nc1ccc2c(c1)OCCO2 | -0.7 | -24.5 | 1.1 | x | 24.5 | 91.9 | x | x
COc1ccc(C2Nc3ccccc3C(=O)N2c2ccc(C)cc2)cc1Cn1cc([N+](=O)[O-])cn1 (stereo unspecified) | 9.8* | -9.0 | 8.8 | x | 9.0 | 108.8 | 2.4 | 7.4*
O=C(Nc1nncs1)c1cccc(S(=O)(=O)N2CCc3ccccc32)c1 | -1.6 | -29.0 | 2.6 | 20.9 | 29.0 | 111.8 | x | x
CC(COc1cccc(C#N)c1)CN1CCC(C(O)(c2ccccc2)c2ccccc2)CC1 (stereo unspecified) | 4.1 | x | x | x | x | x | x | x
CC(=O)OC1CCC2(C)C(CCC3C2CC(OC(C)=O)C2(C)C3C[C@@H]3O[C@]4(CC[C@@H](C)CO4)[C@@H](C)C32)C1 (stereo partly specified) | x | x | -0.1 | x | x | 111.7 | x | x
SMILES | SMARCA2 act | SR-BI HDL uptake | AHR activator | Lipid droplet | SR-BI DiI-HDL act | Yeast superoxide | SMARCA2 act conf | VP16 Luc act
COc1ccc(N=Cc2ccccc2O)cc1 | 2.8 | 0.9 | x | x | -0.9 | x | x | x
O=C(N[C@@H](Cc1cccnc1)C(=O)N1CCC[C@H]1C(=O)NCCc1ccccc1Cl)c1ccc(Cl)c(Cl)c1 | -1.6 | x | x | x | x | x | x | x
COc1ccc2nc(Nc3nc(C)c(C(C)=O)s3)sc2c1 | 9.7* | 3.4 | 4.5 | x | -3.4 | 97.4 | -11.8 | 14.0*
O=C(Nc1nc2ccccc2s1)C1CCCO1 (stereo unspecified) | 10.7* | -7.8 | 37.4 | x | 7.8 | 105.2 | 10.9* | 9.8*
C=CC(=O)NC(C)(C)Cc1ccccc1 | -0.5 | -16.1 | 6.3 | x | 16.1 | 94.8 | x | x
COc1ccc(C2=NOC(CNC(N)=S)C2)cc1 (stereo unspecified) | 12.8* | -19.2 | 7.2 | -2.2 | 19.2 | 82.2 | 6.9 | 7.7*
COc1ccc(-c2cc(C(=O)OCC(=O)N(C)C)c3ccccc3n2)cc1 | 1.1 | 50.0 | 7.3 | 5.3 | -50.0 | 104.3 | x | x
O=C(NC1CCCC1)c1ccccc1OCc1ccccc1 | 1.2 | 17.1 | 4.3 | -3.2 | -17.1 | 108.0 | x | x
COC(=O)C1CCc2c(ccc3c2CCCC3)C1=O (stereo unspecified) | 11.0* | 8.5 | x | x | -8.5 | x | 5.6 | 8.5*
CC(=O)Nc1cc(C)c(S(C)(=O)=O)c(C)c1 | 8.1* | -18.8 | -0.3 | -8.7 | 18.8 | 102.0 | -1.6 | 2.2
O=c1cc(-c2ccccc2)oc2cc(O)c(O)c(O)c12 | 8.3* | -9.3 | 15.1 | x | 9.3 | 67.7 | 9.4* | 12.6*
COc1ccc(/C=C(/C(=O)c2cccs2)N2C=CC=CC2=C(C#N)C#N)cc1 | 14.7* | 37.6 | x | -4.2 | -37.6 | x | -14.1 | 10.8*
COc1cc(/C=C2\COC/C(=C\c3ccc(O)c(OC)c3)C2=O)ccc1O | 13.2* | 14.3 | -1.4 | 3.8 | -14.3 | 99.2 | 3.9 | -0.8
COC(=O)Cc1nnn2c1[C@@H](C)[C@@H](c1ccccc1Br)OC[C@@H]2c1ccccc1 | -4.1 | x | x | x | x | x | x | x

High-throughput results as filed in PubChem.
